The results in this text go back to ChEMBL document CHEMBL3425497, “Discovery of (R)-1-(3-((2-chloro-4-(((2-hydroxy-2-(8-hydroxy-2-oxo-1,2-dihydroquinolin-5-yl)ethyl)amino)methyl)-5-methoxyphenyl)amino)-3-oxopropyl)piperidin-4-yl [1,1'-biphenyl]-2-ylcarbamate (TD-5959, GSK961081, batefenterol): first-in-class dual pharmacology multivalent muscarinic antagonist and …” (J Med Chem, 2015).

Data set [1] can be described thus: Apparent permeability across apical to basolateral side in human Caco2 cells using [14C]mannitol at 10 to 100 uM after 30 mins by HPLC-UV analysis. Type of data set: ADME, cell-based. The conditions noted are these: caco-2, 0.5 h. For orientation: Passage across Caco-2 layers is used to estimate intestinal permeability.
The subject of data set [2] is Cavia porcellus. Briefly: Bronchoprotection in male Duncan Hartley guinea pig bronchoconstriction einthoven model assessed as inhibition of methacholine-induced bronchoconstriction at 100 microg/ml, inhalation after 1.5 hrs by in vivo muscarinic antagonist and beta2 agonist activity assay. It counts as functional. More on the design: scale not given: the % may be the effect or the level left.

A short description of data set [3]: Volume of distribution at steady state in male Sprague-Dawley rat at 0.25 mg/kg, iv. Type of data set: ADME, organism-based. Set-up: dose 0.25 mg/kg, route intravenous. Particulars: in vivo, read-out: Vdss.
Data set [4] in a line: Oral bioavailability in male Sprague-Dawley rat at 0.25 mg/kg. Type of data set: ADME, organism-based. The conditions noted are these: in vivo.
Data set [5] deals with Cavia porcellus. Kind of data set: Bronchoprotection in male Duncan Hartley guinea pig bronchoconstriction einthoven model assessed as inhibition of methacholine-induced bronchoconstriction at 100 microg/ml, inhalation after 1.5 hrs by in vivo beta2 adrenergic receptor agonist activity assay. It counts as functional. More on the design: scale not given: the % may be the effect or the level left.

The next data set addresses CYP2D6 (Homo sapiens, UniProt P10635). Kind of data set: Inhibition of CYP2D6 (unknown origin) at 600 nM. It counts as ADME.
The target of the next data set is CYP2C19 (Homo sapiens, UniProt P33261). Briefly: Inhibition of CYP2C19 (unknown origin) at 600 nM. It counts as ADME.
The species named for data set [6] is Cavia porcellus. Kind of data set: Combined muscarinic antagonist and beta2 agonist activity in guinea pig isolated trachea assessed as smooth muscle relaxation.
Data set [7] deals with Cavia porcellus. Kind of data set: Bronchoprotection in male Duncan Hartley guinea pig bronchoconstriction einthoven model assessed as inhibition of methacholine-induced bronchoconstriction at 100 microg/ml, inhalation after 24 hrs by in vivo beta2 adrenergic receptor agonist activity assay. It counts as functional. More on the design: scale not given: the % may be the effect or the level left. The essentials:
(§1)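 Einthoven bronchoprotection in guinea pigs, read as % bronchoprotection 24 h after inhaled dosing. The TFA salt was used in the initial experiments. For one compound, the edisylate salt was compared with the TFA form. Group sizes were n = 3–8.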

The subject of data set [8] is Cavia porcellus. Briefly: Bronchoprotection in male Duncan Hartley guinea pig bronchoconstriction einthoven model assessed as inhibition of methacholine-induced bronchoconstriction at 100 microg/ml, inhalation after 1.5 hrs by in vivo muscarinic acetylcholine receptor antagonist activity assay. It counts as functional. More on the design: scale not given: the % may be the effect or the level left.

The target in data set [9] is T1, Muscarinic acetylcholine receptor M3 (Homo sapiens, UniProt P20309). Kind of data set: Binding affinity to human muscarinic M3 receptor assessed as dissociation half life. A digest of the protocol: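 Kinetic radioligand dissociation study at the human M3 receptor, reported as dissociation half-life in minutes.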
Target sequence in this assay (P20309 whole entry, looked up): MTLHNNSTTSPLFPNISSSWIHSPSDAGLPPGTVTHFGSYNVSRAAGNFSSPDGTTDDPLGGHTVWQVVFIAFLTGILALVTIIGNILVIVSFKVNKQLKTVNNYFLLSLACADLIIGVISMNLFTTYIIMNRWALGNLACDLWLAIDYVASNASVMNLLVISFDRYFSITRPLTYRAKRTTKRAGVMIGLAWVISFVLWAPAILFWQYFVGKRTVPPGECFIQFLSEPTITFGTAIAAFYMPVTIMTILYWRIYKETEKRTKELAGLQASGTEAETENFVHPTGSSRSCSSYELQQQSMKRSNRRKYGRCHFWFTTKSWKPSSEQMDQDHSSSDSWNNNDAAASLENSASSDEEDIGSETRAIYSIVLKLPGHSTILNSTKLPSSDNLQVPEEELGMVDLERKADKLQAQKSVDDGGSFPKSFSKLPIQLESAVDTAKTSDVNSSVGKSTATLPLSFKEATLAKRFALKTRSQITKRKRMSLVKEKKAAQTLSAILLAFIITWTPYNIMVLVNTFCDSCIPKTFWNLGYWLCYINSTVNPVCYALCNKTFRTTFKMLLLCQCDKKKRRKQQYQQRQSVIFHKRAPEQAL
Data set [10] is filed under the species Cavia porcellus. Briefly: Agonist activity at beta2 adrenergic receptor in guinea pig isolated trachea assessed as smooth muscle relaxation.
For data set [11], the species on record is Cavia porcellus. Kind of data set: Antagonist activity at muscarinic M3 receptor in guinea pig isolated trachea assessed as smooth muscle relaxation.
In data set [12] the test system is Salmonella typhimurium. Briefly: Genotoxicity in Salmonella typhimurium at 5000 ug/plate by AMES test in absence of metabolic activation. Type of data set: toxicity, organism-based. Particulars: salmonella enterica subsp. enterica serovar typhimurium. The essentials:
(§2)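 Exploratory (non-GLP) Ames assay, tested at up to 5000 μg/plate with and without a metabolic activation system.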

Data set [13] relates to Salmonella typhimurium. Kind of data set: Genotoxicity in Salmonella typhimurium at 5000 ug/plate by AMES test in presence of metabolic activation. Type of data set: toxicity, organism-based. Particulars: salmonella enterica subsp. enterica serovar typhimurium. A digest of the protocol: as §2
Data set [14] is described as follows: Clearance in male Sprague-Dawley rat at 0.25 mg/kg, iv. It counts as ADME, organism-based. Set-up: dose 0.25 mg/kg, route intravenous. Particulars: in vivo.
The target in the next data set is CYP3A4 (Homo sapiens, UniProt P08684). Kind of data set: Inhibition of CYP3A4 (unknown origin) at 600 nM. Type of data set: ADME.
The target of the next data set is CYP2C9 (Homo sapiens, UniProt P11712). Kind of data set: Inhibition of CYP2C9 (unknown origin) at 600 nM. Type of data set: ADME.
The nature of data set [15]: Half life in male Sprague-Dawley rat at 0.25 mg/kg, iv. Particulars: in vivo. It counts as ADME, organism-based. Set-up: dose 0.25 mg/kg, route intravenous.
Data set [16] deals with Cavia porcellus. Kind of data set: Bronchoprotection in male Duncan Hartley guinea pig bronchoconstriction einthoven model assessed as inhibition of methacholine-induced bronchoconstriction at 100 microg/ml, inhalation after 24 hrs by in vivo muscarinic antagonist and beta2 agonist activity assay. More on the design: scale not given: the % may be the effect or the level left. It counts as functional. The essentials: as §1

The test system of data set [17] is Cavia porcellus. Briefly: Bronchoprotection in male Duncan Hartley guinea pig bronchoconstriction einthoven model assessed as inhibition of methacholine-induced bronchoconstriction at 100 microg/ml, inhalation after 24 hrs by in vivo muscarinic acetylcholine receptor antagonist activity assay. More on the design: scale not given: the % may be the effect or the level left. Type of data set: functional. A digest of the protocol:
as §1

Data set [18] is filed under the species Cavia porcellus. Kind of data set: Antisialagogue activity in guinea pig assessed as inhibition of pilocarpine-induced sialagogue response at 100 ug/ml, inhalation after 1.5 hrs. It counts as functional. The essentials: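 Guinea pigs were pretreated with test compound by inhalation. At 1.5 h post-dose they were challenged with pilocarpine. The sialagogue (salivation) response was recorded as % inhibition.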

In the next data set the test system is Liver microsome. Kind of data set: Drug metabolism in human liver microsomes assessed as metabolites. Type of data set: ADME. (Microsomes from liver hold many membrane-bound enzymes, among them those of drug oxidation.)
The target in data set [19] is Voltage-gated inwardly rectifying potassium channel KCNH2 (Homo sapiens, UniProt Q12809). Kind of data set: Inhibition of human ERG channel up to 150 nM.
The subject of another data set is Rattus norvegicus. Kind of data set: Toxicity in rat assessed as respiratory irritation and systemic exposures up to 333 ug/kg dosed via inhalation during 7-day inhalation study. Type of data set: organism-based. Particulars: in vivo, 0.333 mg/kg.
The target of data set [20] is T1, Muscarinic acetylcholine receptor M3. Kind of data set: Displacement of [3H]NMS from human muscarinic M3 receptor expressing CHO-K1 cells incubated for 60 mins or 6 hrs by liquid scintillation counting. It counts as cell-based.
Target sequence in this assay (P20309 whole entry): as the sequence (P20309 whole entry, looked up) above
A short description of data set [21]: Half life in human liver microsomes at 3 uM after 30 mins by HPLC-UV analysis. It counts as ADME.
Another data set concerns the target T2, CYP1A2 (Homo sapiens, UniProt P05177).
T2 sequence (P05177 whole entry): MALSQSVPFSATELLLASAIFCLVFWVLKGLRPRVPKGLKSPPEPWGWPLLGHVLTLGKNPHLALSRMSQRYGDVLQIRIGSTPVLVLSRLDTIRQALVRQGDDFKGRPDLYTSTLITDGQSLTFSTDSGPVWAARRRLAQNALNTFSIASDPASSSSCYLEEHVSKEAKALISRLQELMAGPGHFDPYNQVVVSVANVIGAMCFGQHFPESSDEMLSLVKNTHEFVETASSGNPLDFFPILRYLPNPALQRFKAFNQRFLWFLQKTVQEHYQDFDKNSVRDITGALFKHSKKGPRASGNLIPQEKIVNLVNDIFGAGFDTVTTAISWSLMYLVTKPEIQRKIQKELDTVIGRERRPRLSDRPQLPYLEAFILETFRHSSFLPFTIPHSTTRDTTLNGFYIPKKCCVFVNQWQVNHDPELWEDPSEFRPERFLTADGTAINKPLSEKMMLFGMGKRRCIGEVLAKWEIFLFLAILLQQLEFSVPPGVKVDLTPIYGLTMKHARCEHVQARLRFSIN
Kind of data set: Inhibition of CYP1A2 (unknown origin) at 600 nM. It counts as ADME.

Data set [22] relates to Cavia porcellus. Briefly: Bronchoprotection in male Duncan Hartley guinea pig bronchoconstriction einthoven model assessed as inhibition of methacholine-induced bronchoconstriction at 10 microg/ml, inhalation after 1.5 hrs by in vivo muscarinic antagonist and beta2 agonist activity assay. It counts as functional, organism-based. The essentials: (§3)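 Guinea pig Einthoven bronchoprotection model after test compound dosing (TFA salt in initial experiments). % bronchoprotection was scored separately as MA, BA and combined MABA activity, at 1.5 h or 24 h postdose; n = 3–8 animals per group.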

Data set [23] deals with Cavia porcellus. Kind of data set: Bronchoprotection in male Duncan Hartley guinea pig bronchoconstriction einthoven model assessed as inhibition of methacholine-induced bronchoconstriction at 10 microg/ml, inhalation after 24 hrs by in vivo beta2 adrenergic receptor agonist activity assay. It counts as functional, organism-based. A digest of the protocol: as §3
Data set [24] has as its system Cavia porcellus. Kind of data set: Bronchoprotection in male Duncan Hartley guinea pig bronchoconstriction einthoven model assessed as inhibition of methacholine-induced bronchoconstriction at 10 microg/ml, inhalation after 1.5 hrs by in vivo muscarinic acetylcholine receptor antagonist activity assay. Type of data set: functional. More on the design: scale not given: the % may be the effect or the level left. The essentials:
as §3

Data set [25] concerns Cavia porcellus. Kind of data set: Bronchoprotection in male Duncan Hartley guinea pig bronchoconstriction einthoven model assessed as inhibition of methacholine-induced bronchoconstriction at 10 microg/ml, inhalation after 1.5 hrs by in vivo beta2 adrenergic receptor agonist activity assay. Type of data set: functional, organism-based. The essentials:
as §3

Data set [26] has as its system Cavia porcellus. Kind of data set: Bronchoprotection in male Duncan Hartley guinea pig bronchoconstriction einthoven model assessed as inhibition of methacholine-induced bronchoconstriction at 10 microg/ml, inhalation after 24 hrs by in vivo muscarinic antagonist and beta2 agonist activity assay. It counts as functional, organism-based. The essentials: as §3
Data set [27] is filed under the species Cavia porcellus. Briefly: Antisialagogue activity in guinea pig assessed as inhibition of pilocarpine-induced sialagogue response at 10 ug/ml, inhalation after 1.5 hrs. It counts as functional.
Data set [28] deals with Cavia porcellus. Kind of data set: Bronchoprotection in male Duncan Hartley guinea pig bronchoconstriction einthoven model assessed as inhibition of methacholine-induced bronchoconstriction at 10 microg/ml, inhalation after 24 hrs by in vivo muscarinic acetylcholine receptor antagonist activity assay. Type of data set: functional. Set-up: scale not given: the % may be the effect or the level left. The essentials: as §3

Structures are written as SMILES. The source made the active and inactive calls. The calls are words filed in the database; no cut-off is given here. Bounds are passed on as bounds.

The Papp is a coefficient for how fast a substance crosses the barrier. A word on the bioavailability: it is the share of a dose that reaches the circulation, judged against a reference dose that is usually intravenous. Broadly, the inhibition is the drop in the measured response relative to a control, in per cent. Broadly, the EC50 is the concentration that produces a half-maximal response. By clearance is commonly meant a measure of how efficiently the substance is removed, as volume per time. For orientation: half-life means how long it takes for the measured level to halve. In general, Ki refers to the dissociation constant of the complex between target and ligand, obtained from inhibition or displacement.

Sequence of Voltage-gated inwardly rectifying potassium channel KCNH2 (Q12809 whole entry): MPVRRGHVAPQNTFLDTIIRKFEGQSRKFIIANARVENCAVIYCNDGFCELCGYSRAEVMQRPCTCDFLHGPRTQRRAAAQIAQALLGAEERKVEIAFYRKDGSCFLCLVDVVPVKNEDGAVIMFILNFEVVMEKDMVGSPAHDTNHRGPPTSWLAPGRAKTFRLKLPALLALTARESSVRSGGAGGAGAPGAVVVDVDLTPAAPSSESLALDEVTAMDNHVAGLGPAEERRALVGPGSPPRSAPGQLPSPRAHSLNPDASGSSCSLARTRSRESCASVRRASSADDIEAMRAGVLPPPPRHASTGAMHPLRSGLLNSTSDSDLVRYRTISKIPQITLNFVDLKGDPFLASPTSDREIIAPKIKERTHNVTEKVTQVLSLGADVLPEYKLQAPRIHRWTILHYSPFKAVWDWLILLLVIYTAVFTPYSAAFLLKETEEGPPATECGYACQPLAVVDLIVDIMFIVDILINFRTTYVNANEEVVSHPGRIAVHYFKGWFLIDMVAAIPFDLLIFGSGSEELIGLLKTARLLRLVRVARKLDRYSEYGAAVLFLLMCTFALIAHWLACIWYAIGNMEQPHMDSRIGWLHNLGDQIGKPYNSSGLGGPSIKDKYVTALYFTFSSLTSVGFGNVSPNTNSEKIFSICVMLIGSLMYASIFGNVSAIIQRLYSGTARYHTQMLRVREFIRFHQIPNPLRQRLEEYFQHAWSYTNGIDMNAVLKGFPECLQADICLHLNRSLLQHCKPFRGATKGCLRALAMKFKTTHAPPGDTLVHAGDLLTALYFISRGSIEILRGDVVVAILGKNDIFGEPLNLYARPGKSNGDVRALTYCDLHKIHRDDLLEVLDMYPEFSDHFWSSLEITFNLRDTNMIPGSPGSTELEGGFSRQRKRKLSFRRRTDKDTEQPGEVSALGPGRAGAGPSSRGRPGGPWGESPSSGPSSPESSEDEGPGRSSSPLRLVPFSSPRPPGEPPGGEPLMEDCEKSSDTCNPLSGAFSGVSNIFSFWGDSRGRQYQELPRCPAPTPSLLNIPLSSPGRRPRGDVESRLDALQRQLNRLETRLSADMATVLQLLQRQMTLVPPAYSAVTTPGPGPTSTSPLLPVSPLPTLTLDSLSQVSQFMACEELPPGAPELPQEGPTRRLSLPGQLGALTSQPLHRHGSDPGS
Sequence of CYP3A4 (P08684 whole entry): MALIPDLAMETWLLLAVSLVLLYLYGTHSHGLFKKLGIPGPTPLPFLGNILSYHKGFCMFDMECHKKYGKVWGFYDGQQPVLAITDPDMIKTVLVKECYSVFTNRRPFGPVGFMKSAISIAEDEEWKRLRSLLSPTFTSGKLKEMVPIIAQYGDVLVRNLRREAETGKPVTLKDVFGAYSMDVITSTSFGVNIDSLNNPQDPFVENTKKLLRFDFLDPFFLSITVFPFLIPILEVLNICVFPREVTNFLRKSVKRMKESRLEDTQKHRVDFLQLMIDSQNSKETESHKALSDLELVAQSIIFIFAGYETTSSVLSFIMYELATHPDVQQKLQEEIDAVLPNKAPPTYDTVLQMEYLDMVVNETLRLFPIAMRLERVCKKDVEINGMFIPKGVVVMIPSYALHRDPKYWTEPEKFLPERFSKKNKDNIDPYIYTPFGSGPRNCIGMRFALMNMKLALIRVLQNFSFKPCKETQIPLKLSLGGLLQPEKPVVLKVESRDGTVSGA
Sequence of CYP2C9 (P11712 whole entry): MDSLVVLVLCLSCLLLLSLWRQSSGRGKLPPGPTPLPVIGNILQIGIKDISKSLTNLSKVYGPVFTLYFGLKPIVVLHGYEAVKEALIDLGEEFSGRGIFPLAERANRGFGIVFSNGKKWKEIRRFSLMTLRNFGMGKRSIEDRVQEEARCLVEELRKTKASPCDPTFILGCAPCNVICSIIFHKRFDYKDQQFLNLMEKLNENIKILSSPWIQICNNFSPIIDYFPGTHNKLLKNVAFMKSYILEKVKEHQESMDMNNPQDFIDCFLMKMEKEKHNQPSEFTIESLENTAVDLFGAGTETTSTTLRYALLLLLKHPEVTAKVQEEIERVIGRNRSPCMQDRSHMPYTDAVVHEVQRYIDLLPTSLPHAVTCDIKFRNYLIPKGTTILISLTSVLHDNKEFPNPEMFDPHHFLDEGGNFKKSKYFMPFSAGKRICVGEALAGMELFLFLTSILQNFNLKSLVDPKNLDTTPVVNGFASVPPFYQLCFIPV
Sequence of CYP2D6 (P10635 whole entry): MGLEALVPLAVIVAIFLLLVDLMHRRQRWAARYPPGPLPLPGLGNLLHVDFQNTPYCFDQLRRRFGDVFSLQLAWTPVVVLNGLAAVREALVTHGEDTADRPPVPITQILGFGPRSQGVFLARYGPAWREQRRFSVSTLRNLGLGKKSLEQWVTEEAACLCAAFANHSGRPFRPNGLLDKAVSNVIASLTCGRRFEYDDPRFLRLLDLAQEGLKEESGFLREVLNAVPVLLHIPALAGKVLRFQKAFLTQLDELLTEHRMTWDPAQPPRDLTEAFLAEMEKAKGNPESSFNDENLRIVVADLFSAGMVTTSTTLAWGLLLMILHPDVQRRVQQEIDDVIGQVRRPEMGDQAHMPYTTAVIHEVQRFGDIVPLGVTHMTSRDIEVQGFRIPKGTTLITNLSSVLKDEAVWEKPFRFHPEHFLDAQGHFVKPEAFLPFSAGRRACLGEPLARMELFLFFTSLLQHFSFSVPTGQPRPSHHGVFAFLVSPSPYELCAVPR
Sequence of CYP2C19 (P33261 whole entry): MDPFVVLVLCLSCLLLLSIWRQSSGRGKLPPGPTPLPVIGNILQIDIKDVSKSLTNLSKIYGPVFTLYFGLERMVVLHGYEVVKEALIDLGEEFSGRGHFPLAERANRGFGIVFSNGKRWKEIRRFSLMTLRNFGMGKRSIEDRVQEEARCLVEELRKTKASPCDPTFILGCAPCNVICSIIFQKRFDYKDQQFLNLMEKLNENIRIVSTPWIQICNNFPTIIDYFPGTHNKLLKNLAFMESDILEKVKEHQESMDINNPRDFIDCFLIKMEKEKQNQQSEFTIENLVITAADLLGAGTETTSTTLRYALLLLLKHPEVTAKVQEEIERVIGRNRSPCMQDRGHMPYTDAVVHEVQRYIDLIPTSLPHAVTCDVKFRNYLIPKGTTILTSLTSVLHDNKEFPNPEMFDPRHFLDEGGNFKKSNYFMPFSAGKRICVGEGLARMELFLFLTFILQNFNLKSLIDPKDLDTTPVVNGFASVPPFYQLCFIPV

Regarding `COc1cc(NC(=O)CCN2CCC(OC(=O)Nc3ccccc3-c3ccccc3)CC2)c(Cl)cc1CNC[C@H](O)c1ccc(O)c2[nH]c(=O)ccc12` [BATEFENTEROL], the Papp in data set [1] is on record as under 0.4 ×10⁻⁶ cm/s. Moreover, the Activity is 92% in the data set with Cavia porcellus [2]; 73% in the data set on Cavia porcellus [5]; 47% in the data set with Cavia porcellus [7]; 75% in the data set with Cavia porcellus [8]; “Non-toxic” in the data set on Salmonella typhimurium [12]; “Non-toxic” in the data set on Salmonella typhimurium [13]. In addition, the results for the Activity in the data set on Cavia porcellus [16], in the data set on Cavia porcellus [17] and in the data set on Rattus norvegicus were 77%, 48% and “Non-toxic”, respectively. For the same molecule, the Vd in data set [3] amounted to 0.32 L/kg. Further, the bioavailability in data set [4] is under 0.45%. Moreover, the inhibition at 0.6 µM against CYP2D6 is under 20%; on CYP2C19, under 20%; against CYP3A4, under 20%; on CYP2C9, under 20%; on CYP1A2 it was 25%. Moreover, the EC50 in the data set filed under Cavia porcellus [6] stood at 10 nM; in the data set filed under Cavia porcellus [10] it was 25 nM; in the data set listed under Cavia porcellus [11] it was 50 nM. In addition, the T1/2 in data set [9] came to 3 min. Moreover, in [14], the clearance is 75.3 mL/min/kg. Moreover, in [15], the half-life is 10.8 min. For the same molecule, the “inhibition (INH)” value in the data set listed under Cavia porcellus [18] was 4%; in [19], “Not Active”. Besides, the Drug metabolism result with Liver microsome was “metabolite_notdetected”. The molecule also showed an inhibition constant Ki in data set [20] of 2 nM. This molecule returned a half-life at 3 µM in data set [21] of 11.3 min.
Regarding `C[N+]1(C)[C@@H]2C[C@@H](OC(=O)C(O)(c3cccs3)c3cccs3)C[C@H]1[C@@H]1O[C@@H]12` [TIOTROPIUM], the outcome in the data set with Cavia porcellus [22], in the data set on Cavia porcellus [23], in the data set on Cavia porcellus [25] and in the data set with Cavia porcellus [26] was inactive. Further, the Activity with Cavia porcellus [24] was determined as 90%; in the data set on Cavia porcellus [28], 75%. In addition, in the data set listed under Cavia porcellus [27], the “inhibition (INH)” value is on record as 99%.
